18 compounds from paper PMC9080015 (RSC Advances, 2018) can be followed below.

As a reminder, the IC50 is the midpoint of a concentration-inhibition curve.

Read-outs that look alike come from different tables or passages of the source.

Assay type in all cases: biochemical
The target of one series is T1, recombinant human CYP1B1 (Homo sapiens, UniProt Q16678).
T1 sequence (Q16678 1-543): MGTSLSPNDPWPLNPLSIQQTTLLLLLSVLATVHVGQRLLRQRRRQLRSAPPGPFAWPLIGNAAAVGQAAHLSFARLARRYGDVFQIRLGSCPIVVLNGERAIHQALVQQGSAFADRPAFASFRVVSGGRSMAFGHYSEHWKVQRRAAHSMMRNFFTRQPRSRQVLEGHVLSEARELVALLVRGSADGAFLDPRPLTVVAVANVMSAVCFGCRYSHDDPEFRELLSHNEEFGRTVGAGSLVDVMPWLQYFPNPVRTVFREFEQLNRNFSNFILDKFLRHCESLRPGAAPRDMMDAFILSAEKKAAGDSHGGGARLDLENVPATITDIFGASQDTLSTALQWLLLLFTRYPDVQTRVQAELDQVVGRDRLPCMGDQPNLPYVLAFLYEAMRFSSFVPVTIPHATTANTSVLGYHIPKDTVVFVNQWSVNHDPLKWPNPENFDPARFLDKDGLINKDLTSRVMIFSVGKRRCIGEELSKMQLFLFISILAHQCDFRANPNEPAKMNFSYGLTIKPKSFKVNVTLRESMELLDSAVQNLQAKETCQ
As to the kind of experiment: EROD assay, recombinant human CYP1B1 inhibition. To be noted: for IC50 ratio 1A1/1B1: selectivity for CYP1B1 over CYP1A1; for IC50 ratio 1A2/1B1: selectivity for CYP1B1 over CYP1A2.

The target of a further series is T2, CYP1A2 (Homo sapiens, UniProt P05177).
T2 sequence (P05177 2-516 limits assumed): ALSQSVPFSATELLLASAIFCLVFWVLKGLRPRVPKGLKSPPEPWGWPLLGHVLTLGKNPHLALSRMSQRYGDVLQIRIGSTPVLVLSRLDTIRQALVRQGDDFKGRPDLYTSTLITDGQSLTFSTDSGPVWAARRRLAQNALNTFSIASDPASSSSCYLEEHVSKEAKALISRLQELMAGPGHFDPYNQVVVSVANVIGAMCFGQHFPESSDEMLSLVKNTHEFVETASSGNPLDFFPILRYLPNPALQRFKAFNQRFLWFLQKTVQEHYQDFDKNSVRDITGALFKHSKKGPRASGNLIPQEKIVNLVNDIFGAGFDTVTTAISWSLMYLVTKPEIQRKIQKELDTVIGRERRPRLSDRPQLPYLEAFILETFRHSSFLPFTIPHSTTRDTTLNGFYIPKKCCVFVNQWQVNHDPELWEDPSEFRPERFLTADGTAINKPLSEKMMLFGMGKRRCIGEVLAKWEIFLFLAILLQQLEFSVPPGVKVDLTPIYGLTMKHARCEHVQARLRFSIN
As to the kind of experiment: EROD assay, recombinant human CYP1A2 inhibition.

In another series the target is T3, CYP1A1 (Homo sapiens, UniProt P04798).
T3 sequence (P04798 1-512): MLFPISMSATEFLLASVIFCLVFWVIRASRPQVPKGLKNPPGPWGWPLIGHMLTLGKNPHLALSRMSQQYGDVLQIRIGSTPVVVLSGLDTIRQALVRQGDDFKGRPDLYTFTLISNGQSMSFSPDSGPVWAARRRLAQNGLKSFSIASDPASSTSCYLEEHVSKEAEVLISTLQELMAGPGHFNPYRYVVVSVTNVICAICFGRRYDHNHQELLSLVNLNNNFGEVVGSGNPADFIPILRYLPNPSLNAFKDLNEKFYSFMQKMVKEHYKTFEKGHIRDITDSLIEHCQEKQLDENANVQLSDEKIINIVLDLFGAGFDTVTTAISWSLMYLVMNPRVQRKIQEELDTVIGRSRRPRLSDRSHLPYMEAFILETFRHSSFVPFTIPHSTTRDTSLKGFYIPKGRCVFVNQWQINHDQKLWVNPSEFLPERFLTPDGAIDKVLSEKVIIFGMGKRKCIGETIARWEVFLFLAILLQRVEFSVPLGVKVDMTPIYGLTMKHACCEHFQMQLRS
As to the kind of experiment: EROD assay, recombinant human CYP1A1 inhibition. The method, boiled down: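 Supersomes with P450 reductase. Test compound is taken from 10 mM DMSO stock into Tris–HCl pH 7.4 (final DMSO <1% v/v), at several concentrations. Methanol stop. Resorufin fluorescence read at ex 544/em 590 nm. IC50 from nonlinear regression, log(inhibitor) vs normalized response, variable slope.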

Setting [1] is: read-out: IC50 values (nM) 1B1, EROD assay, 20 fmol CYP1B1, 150 nM 7-ER, 37 °C, 35 min.

Turning to “2-Phenylbenzo[h]quinolin-4-ol [Compound 4a]”, the half-inhibitory concentration (IC50) at recombinant human CYP1B1 (setting [1]) is 7.6 nM; at CYP1A2 (read-out: IC50 values (nM) 1A2, EROD assay, 60 fmol CYP1A2, 150 nM 7-ER, 37 °C, 50 min), 147 nM; on CYP1A1 (read-out: IC50 values (nM) 1A1, EROD assay, 10 fmol CYP1A1, 150 nM 7-ER, 37 °C, 15 min), 18.5 nM. Moreover, the “IC50 ratio 1A1/1B1” value at recombinant human CYP1B1 turned out to be 2.4. Besides, the “IC50 ratio 1A2/1B1” value at recombinant human CYP1B1 is recorded as 19.3.

For the compound `COc1cc2c(=O)cc(-c3cccc(Cl)c3)[nH]c2c2c(OC)cccc12` [Compound 5d, 2-(3-Chlorophenyl)-6,10-dimethoxybenzo[h]quinolin-4(1H)-one], on recombinant human CYP1B1, the IC50 was determined as 27.6 nM, the “IC50 ratio 1A1/1B1” value was determined as 1.1 and the “IC50 ratio 1A2/1B1” value turned out to be 3.1. The IC50 on CYP1A2 was 84.5 nM. Moreover, the IC50 on CYP1A1 is 29.4 nM.

Turning to `COc1cc(C2CC(=O)c3ccc4ccccc4c3N2)cc(OC)c1OC` (stereo not shown) [Compound 1b, 2-(3,4,5-Trimethoxyphenyl)-2,3-dihydrobenzo[h]quinolin-4(1H)-one], the IC50 was 20.2 nM at recombinant human CYP1B1, above 5000 nM on CYP1A2 and 44.6 nM at CYP1A1. For the same compound, the “IC50 ratio 1A1/1B1” value on recombinant human CYP1B1 stood at 2.2. The “IC50 ratio 1A2/1B1” value on recombinant human CYP1B1 is given as above 247.5.

For the compound `O=c1c(O)c(-c2ccccc2)[nH]c2c1ccc1ccccc12` [Compound 3a, 3-Hydroxy-2-phenylbenzo[h]quinolin-4(1H)-one], on recombinant human CYP1B1, the IC50 worked out at 86.7 nM, the “IC50 ratio 1A1/1B1” value was found to be 10.4 and the “IC50 ratio 1A2/1B1” value is above 57.7. Besides, the IC50 at CYP1A2 was above 5000 nM. Also, the IC50 at CYP1A1 came out at 898 nM.

For `O=C1CC(c2cccc(F)c2)Nc2c1ccc1ccccc21` (stereo not shown) [Compound 1d, 2-(3-Fluorophenyl)-2,3-dihydrobenzo[h]quinolin-4(1H)-one], at recombinant human CYP1B1, the IC50 was 98.6 nM, the “IC50 ratio 1A1/1B1” value is given as 5.0 and the “IC50 ratio 1A2/1B1” value worked out at 10.6. Further, on CYP1A2, the IC50 was found to be 1050 nM. The IC50 on CYP1A1 stood at 493 nM.

With `COc1cc2c(=O)cc(-c3cccc(F)c3)[nH]c2c2c(OC)cccc12` [Compound 5c, 2-(3-Fluorophenyl)-6,10-dimethoxybenzo[h]quinolin-4(1H)-one], on recombinant human CYP1B1, the IC50 came out at 7.8 nM, the “IC50 ratio 1A1/1B1” value amounted to 5.0 and the “IC50 ratio 1A2/1B1” value turned out to be 42.4. For the same compound, the IC50 at CYP1A2 is 331 nM. Further, the IC50 on CYP1A1 was determined as 39.3 nM.

Turning to `O=C1c2ccc3ccccc3c2N[C@@H](c2ccccc2)[C@H]1O` [Compound 2a, (2S,3R) 3-Hydroxy-2-phenyl-2,3-dihydrobenzo[h]quinolin-4(1H)-one], the figures for the IC50 at recombinant human CYP1B1, at CYP1A2 and on CYP1A1 were 260 nM, 1410 nM and 588 nM, respectively. The “IC50 ratio 1A1/1B1” value on recombinant human CYP1B1 turned out to be 2.3. Besides, the “IC50 ratio 1A2/1B1” value at recombinant human CYP1B1 worked out at 5.4.

Take `O=C1CC(c2ccccc2)Nc2c1ccc1ccccc21` (stereo not shown) [Compound 1a, 2-Phenyl-2,3-dihydrobenzo[h]quinolin-4(1H)-one]: the values for the IC50 at recombinant human CYP1B1, at CYP1A2 and at CYP1A1 were 131 nM, 953 nM and 405 nM, respectively. Moreover, the “IC50 ratio 1A1/1B1” value on recombinant human CYP1B1 worked out at 3.1. On recombinant human CYP1B1, the “IC50 ratio 1A2/1B1” value stood at 7.3.

For the compound `COc1cc2c(=O)cc(-c3ccc(F)cc3)[nH]c2c2c(OC)cccc12` [Compound 5g, 2-(4-Fluorophenyl)-6,10-dimethoxybenzo[h]quinolin-4(1H)-one], at recombinant human CYP1B1, the “IC50 ratio 1A1/1B1” value stood at 2.7 and the “IC50 ratio 1A2/1B1” value amounted to 540.3. The concentration for half-maximal inhibition (IC50) on CYP1A2 is 2110 nM.

Regarding `COc1cc(-c2ccccc2)nc2c1ccc1ccccc12` [Compound 4b, 4-Methoxy-2-phenylbenzo[h]quinoline], the “IC50 values (nM) 1B1” value at recombinant human CYP1B1 (EROD assay, 20 fmol CYP1B1, 150 nM 7-ER, 37 °C, 35 min) is on record as “no longer a CYP1 inhibitor”. At recombinant human CYP1B1 (setting [1]), the IC50 is above 5000 nM. At CYP1A2 (human, recombinant human CYP1A2 with P450 reductase (Supersomes), pH 7.4, probe 7-ethoxyresorufin (7-ER), 150 nM), the concentration for half-maximal inhibition (IC50) at 50 min is above 5000 nM. In addition, the IC50 at 15 min on CYP1A1 (human, recombinant human CYP1A1 with P450 reductase (Supersomes), pH 7.4, probe 7-ethoxyresorufin (7-ER), 150 nM) is above 5000 nM.

Take `COc1cc([C@@H]2Nc3c(ccc4ccccc34)C(=O)[C@@H]2O)cc(OC)c1OC` [Compound 2b, (2S,3R) 3-Hydroxy-2-(3,4,5-trimethoxyphenyl)-2,3-dihydrobenzo[h]quinolin-4(1H)-one]: the IC50 is 303 nM on recombinant human CYP1B1, above 5000 nM at CYP1A2 and 1160 nM at CYP1A1. For the same compound, on recombinant human CYP1B1, the “IC50 ratio 1A1/1B1” value is 3.8. Besides, the “IC50 ratio 1A2/1B1” value on recombinant human CYP1B1 is on record as above 16.5.

As to `COc1ccc(-c2cc(=O)c3cc(OC)c4cccc(OC)c4c3[nH]2)cc1` [Compound 5h, 6,10-Dimethoxy-2-(4-methoxyphenyl)benzo[h]quinolin-4(1H)-one], on recombinant human CYP1B1, the “IC50 ratio 1A1/1B1” value amounted to 15.8 and the “IC50 ratio 1A2/1B1” value was above 1219.5. In addition, the IC50 on CYP1A2 is above 5000 nM.

For `COc1cc2c(=O)cc(-c3ccc(C(F)(F)F)cc3)[nH]c2c2c(OC)cccc12` [Compound 5i, 6,10-Dimethoxy-2-(4-(trifluoromethyl)phenyl)benzo[h]quinolin-4(1H)-one], at recombinant human CYP1B1, the IC50 was 34.4 nM, the “IC50 ratio 1A1/1B1” value was found to be 8.7 and the “IC50 ratio 1A2/1B1” value worked out at 38.9. For the same compound, on CYP1A2, the IC50 is 1340 nM. Besides, the IC50 at CYP1A1 came out at 300 nM.

Consider `COc1cccc(-c2cc(=O)c3cc(OC)c4cccc(OC)c4c3[nH]2)c1` [Compound 5f, 6,10-Dimethoxy-2-(3-methoxyphenyl)benzo[h]quinolin-4(1H)-one], for which, on recombinant human CYP1B1, the IC50 came out at 7.1 nM, the “IC50 ratio 1A1/1B1” value came out at 5.0 and the “IC50 ratio 1A2/1B1” value amounted to 26.8. Moreover, the IC50 on CYP1A2 stood at 190 nM. In addition, the IC50 on CYP1A1 was 35.8 nM.

For the compound `O=c1cc(-c2ccccc2)[nH]c2c1ccc1ccccc12` [Compound 3e, 2-Phenylbenzo[h]quinolin-4(1H)-one], on recombinant human CYP1B1, the IC50 came to 17.3 nM, the “IC50 ratio 1A1/1B1” value is given as 6.0 and the “IC50 ratio 1A2/1B1” value was found to be 27.9. Moreover, the IC50 on CYP1A2 came out at 483 nM. On CYP1A1, the concentration for half-maximal inhibition (IC50) amounted to 103 nM.

Consider `COc1cc2c(=O)cc(-c3ccccc3F)[nH]c2c2c(OC)cccc12` [Compound 5b, 2-(2-Fluorophenyl)-6,10-dimethoxybenzo[h]quinolin-4(1H)-one], for which, at recombinant human CYP1B1, the IC50 is 27.9 nM, the “IC50 ratio 1A1/1B1” value is 0.9 and the “IC50 ratio 1A2/1B1” value is 6.2. Also, the IC50 at CYP1A2 was 174 nM. The IC50 at CYP1A1 came to 26.4 nM.

As for `O=c1c(O)c(-c2ccccc2F)[nH]c2c1ccc1ccccc12` [Compound 3b, 2-(2-Fluorophenyl)-3-hydroxybenzo[h]quinolin-4(1H)-one], at recombinant human CYP1B1, the IC50 stood at 85.9 nM, the “IC50 ratio 1A1/1B1” value came to 20.8 and the “IC50 ratio 1A2/1B1” value is above 58.2. Also, the IC50 on CYP1A2 was above 5000 nM. Moreover, the concentration for half-maximal inhibition (IC50) on CYP1A1 was determined as 1780 nM.

Turning to `COc1cc(-c2cc(=O)c3cc(OC)c4cccc(OC)c4c3[nH]2)cc(OC)c1OC` [Compound 5j, 6,10-Dimethoxy-2-(3,4,5-trimethoxyphenyl)benzo[h]quinolin-4(1H)-one], at recombinant human CYP1B1, the IC50 is 164 nM, the “IC50 ratio 1A1/1B1” value came to 4.9 and the “IC50 ratio 1A2/1B1” value is listed as above 30.5. On CYP1A2, the IC50 was above 5000 nM. The IC50 at CYP1A1 came to 809 nM.
